{"data": "Published values collected from several papers", "target": "Mitogen-activated protein kinase 3 (MAPK3, Homo sapiens, UniProt P27361)", "note": "Compare with care: the assays were run in different laboratories."}
{"Compound": "Cn1c2c(c3ccc(Cl)c(Cl)c31)C(C#N)C1(CCCC1)NC2=O (stereo not shown)", "assay": "thermal stability, DSF", "conditions": "10 µM", "measurement": "ΔTm", "value": "-0.2 °C"}
{"Compound": "CCN1CCN(Cc2ccc(NC(=O)c3ccc(C)c(/C=C/c4cnc5[nH]ccc5c4OC)c3)cc2C(F)(F)F)CC1", "assay": "target engagement in cells, inhibitor, chemoproteomics", "test system": "A-375", "conditions": "5 µM", "measurement": "inhibition", "value": "-26.3%"}
{"Compound": "Oc1cccc(-c2nc(N3CCOCC3)c3oc4ncccc4c3n2)c1", "assay": "enzyme activity, inhibitor", "conditions": "10 µM", "measurement": "remaining activity", "value": "112%"}
{"Compound": "CC1(C)NC(=O)c2[nH]c3c(Cl)c(Cl)ccc3c2C1C#N (stereo not shown)", "assay": "thermal stability, DSF", "conditions": "10 µM", "measurement": "ΔTm", "value": "0.2 °C"}
{"Compound": "Nc1nc(NC2CCCCC2)sc1C(=O)c1ccccc1", "assay": "enzyme activity, inhibitor", "conditions": "10 µM", "measurement": "remaining activity", "value": "20%"}
{"Compound": "O=C(N[C@H]1CCCCC/C=C\\C2C[C@@]2(C(=O)O)NC(=O)[C@@H]2C[C@@H](Oc3ccncc3)CN2C1=O)OC1CCCC1 (stereo partly shown)", "assay": "binding, competition with immobilised ligand", "conditions": "1 µM", "measurement": "remaining binding", "value": "69%"}
{"Compound": "CCC1(CC)NC(=O)c2c(c3ccc(Cl)c(Cl)c3n2C)C1C#N (stereo not shown)", "assay": "thermal stability, DSF", "conditions": "10 µM", "measurement": "ΔTm", "value": "0 °C"}
{"Compound": "Cc1ccc(C(=O)Nc2ccc(CN3CCN(C)CC3)c(C(F)(F)F)c2)cc1C#Cc1cnc2cccnn12", "assay": "enzyme activity, inhibitor", "conditions": "23.5 nM", "measurement": "remaining activity", "value": "100%"}
{"Compound": "Cn1nc(C(=O)NCc2ccc(C(=O)O)cc2)cc1-c1ccc2[nH]ccc2c1", "assay": "cell-free assay, competition with immobilised ligand", "conditions": "0.1 µM", "measurement": "remaining binding", "value": "94%"}
{"Compound": "Cn1c2c(c3ccc(Cl)c(Cl)c31)C(C#N)C1(CCNCC1)NC2=O (racemic)", "assay": "thermal stability, DSF", "conditions": "10 µM", "measurement": "ΔTm", "value": "0.5 °C"}
{"Compound": "N#CCCc1ccc2c(c1)-c1[nH]c3ccc([N+](=O)[O-])cc3c1CC(=O)N2", "assay": "cell-free assay", "conditions": "0.5 µM", "measurement": "remaining signal", "value": "95.1%"}
{"Compound": "FC(F)c1nc2ccccc2n1-c1nc(N2CCOCC2)nc(N2CCOCC2)n1", "assay": "enzyme activity, inhibitor", "conditions": "10 µM", "measurement": "remaining activity", "value": "106%"}
{"Compound": "Cc1ccc(NC(=O)c2ccc(CN3CCN(C)CC3)cc2)cc1Nc1nc(-c2cccnc2)cs1", "assay": "cell-free assay", "conditions": "0.5 µM", "measurement": "remaining signal", "value": "103%"}
{"Compound": "CCN1CCN(Cc2ccc(NC(=O)c3ccc(C)c(Oc4ccnc5[nH]ccc45)c3)cc2C(F)(F)F)CC1", "assay": "target engagement in cells, inhibitor, chemoproteomics", "test system": "A-375", "conditions": "5 µM", "measurement": "inhibition", "value": "-51.2%"}
{"Compound": "Cc1sc(C(=O)NC2COC2)cc1-n1cc(NC(=O)Nc2c(F)cccc2Cl)cn1", "assay": "enzyme activity, inhibitor", "conditions": "10 µM", "measurement": "remaining activity", "value": "107%"}
{"Compound": "COc1ccc2c(c1)O[C@H](c1ccc(OC)c(OC)c1)C[C@@H]2NC(=O)C1(c2ccc3c(c2)OC(F)(F)O3)CC1", "assay": "cell-free assay, competition with immobilised ligand", "conditions": "1 µM", "measurement": "remaining binding", "value": "100%"}
{"Compound": "FC(F)(F)Oc1cccc(-c2cnc3ccc(-c4ccncc4)nn23)c1", "assay": "enzyme activity, inhibitor, radiometric", "conditions": "5 µM", "measurement": "activity vs control", "value": "82%"}
{"Compound": "N#CC(c1ccnc(NCCc2cccnc2)n1)c1nc2ccccc2s1 (stereo not shown)", "assay": "enzyme activity, inhibitor", "conditions": "0.5 µM", "measurement": "remaining activity", "value": "99.4%"}
{"Compound": "Cc1cc(C)c(-n2ccn3nc(-c4cccnc4)cc23)cc1NC(=O)c1cc(C#N)cc(S(F)(F)(F)(F)F)c1", "assay": "cell-free assay, competition with immobilised ligand", "conditions": "0.1 µM", "measurement": "remaining binding", "value": "95.2%"}
{"Compound": "O=C1NC(=O)c2cc(Nc3ccc(F)cc3)c(Nc3ccc(F)cc3)cc21", "assay": "cell-free assay", "conditions": "0.5 µM", "measurement": "remaining signal", "value": "86.1%"}
{"Compound": "N#CC1(c2ccccn2)CCN(Cc2cc(C(=O)N3CCCC3)c(=O)n3ccccc23)CC1", "assay": "cell-free assay, competition with immobilised ligand", "conditions": "1 µM", "measurement": "remaining binding", "value": "91%"}
{"Compound": "COc1cc2ncnc(Nc3ccc(Oc4ccccc4)c(C)c3C)c2cc1OC", "assay": "enzyme activity, inhibitor", "conditions": "1 µM", "measurement": "inhibition", "value": "0%"}
{"Compound": "Cc1cc(-n2nc(Cc3cc(F)cc(C(F)(F)F)c3)nc2C)ccc1C(N)=O", "assay": "cell-free assay, competition with immobilised ligand", "conditions": "1 µM", "measurement": "remaining binding", "value": "100%"}
{"Compound": "Cn1c2c(Cl)c(Cl)ccc2c2cc[nH]c(=O)c21", "assay": "thermal stability, DSF", "conditions": "10 µM", "measurement": "ΔTm", "value": "-0.4 °C"}
{"Compound": "CC(C)(C)c1nc2c(s1)c1nc(N)ncc1c1ccc(NS(=O)(=O)c3c(F)cccc3F)c(F)c12", "assay": "enzyme activity, inhibitor, radiometric", "conditions": "1 µM", "measurement": "remaining activity", "value": "84%"}
{"Compound": "O=C(Nc1cnn(-c2csc(C(=O)NC3COC3)c2)c1)Nc1ccccc1Cl", "assay": "enzyme activity, inhibitor", "conditions": "5 µM", "measurement": "remaining activity", "value": "92.8%"}
{"Compound": "Nc1cnc(N2CCc3cc(S(=O)(=O)Nc4c(F)cc(Cl)cc4F)cc(N4CCCC4=O)c32)nc1", "assay": "cell-free assay, competition with immobilised ligand", "conditions": "1 µM", "measurement": "remaining binding", "value": "91%"}
{"Compound": "COc1cc(Nc2cnc(C#N)c(O[C@H](C)CN(C)C)n2)ncc1-c1cnn(C)c1", "assay": "enzyme activity, inhibitor, radiometric", "conditions": "10 µM", "measurement": "remaining activity", "value": "71%"}
{"Compound": "CC/C(=N\\NC(=O)NCc1cccc(O)c1)c1ccc(O)c(C)c1O", "assay": "enzyme activity, inhibitor", "conditions": "0.1 µM", "measurement": "inhibition", "value": "-2.7%"}
{"Compound": "COc1cc(/C=C/C(=O)CC(=O)/C=C/c2ccc(O)c(OC)c2)ccc1O", "assay": "enzyme activity, inhibitor", "conditions": "1 µM", "measurement": "activity vs control", "value": "94%"}
{"Compound": "Cn1c2c(Cl)c(Cl)ccc2c2cc(N)[nH]c(=O)c21", "assay": "thermal stability, DSF", "conditions": "10 µM", "measurement": "ΔTm", "value": "-0.4 °C"}
{"Compound": "O=C1C(Cl)=C(N2C(=O)CCC2=O)C(=O)c2ccccc21", "assay": "enzyme activity, inhibitor", "conditions": "0.5 µM", "measurement": "remaining activity", "value": "99.3%"}
{"Compound": "O=C(NC[C@@H]1[C@H]2CN(C(=O)OCc3cc(C(F)(F)F)cc(C(F)(F)F)c3)C[C@@H]12)c1ccc2[nH]nnc2c1", "assay": "cell-free assay, competition with immobilised ligand", "conditions": "1 µM", "measurement": "remaining binding", "value": "100%"}
{"Compound": "Cn1c2c(c3ccc(Cl)c(Cl)c31)C(C#N)C1(CCOCC1)NC2=O (stereo not shown)", "assay": "thermal stability, DSF", "conditions": "10 µM", "measurement": "ΔTm", "value": "0.1 °C"}
